The values that follow come from ChEMBL document CHEMBL4513216, “Probing the Open Global Health Chemical Diversity Library for Multistage-Active Starting Points for Next-Generation Antimalarials” (ACS Infect Dis, 2020).

Molecules are shown by their SMILES.

The series is described as follows: Toxicity liver stage against HepG2, at 10uM. It is filed as cell-based. Further details: test concentration 10 uM, cell line HepG2-A16-CD81EGFP. Particulars: human, HepG2-A16-CD81EGFP cells; read-out: INHIBITION
Summed up:
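Uninfected HepG2-A16-CD81EGFP cells, 3 × 10^3 per well, 1536-well, plated on prespotted compound at 10 μM final, parasite-free screening media added to match infected plates; puromycin 10 μM positive, DMSO 0.5% negative; run in parallel with 48 h PbLuc assay at 37 °C, 5% CO2; viability by CellTiter-Glo luminescence, normalized to controls.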

`O=C(CN1CCC(c2cc(=O)n3c(n2)CCCCC3)CC1)N1CCCC1`: the cytotoxicity at 10 µM is 4.62%.
In the case of `CNC(=O)Cc1coc(-c2ccc(F)cc2)n1`, the cytotoxicity at 10 µM is -4.15%.
The same measure for `COc1ccccc1N1CCN(C(=O)CCn2nnnc2C)CC1(C)C`: 6.48%; for `COCCn1c(=O)n(C)c(=O)c2ccc(C3CCC(CN)CC3)nc21` (stereo not given): -0.2%; for `O=S(=O)(C1CC1)N1CCO[C@@H]2CN(Cc3ccco3)C[C@@H]2C1`: -140%.
Next, `N#Cc1ccc(NCc2cccnc2N2CCC(C(N)=O)CC2)cn1`: -47.9%; `CC(O)CN1CCN(C(=O)c2cc3ccccc3c(=O)[nH]2)CC1` (stereo not given): -2.64%; `CC(=O)N1CCN([C@@H]2CC[C@@H](NC(=O)c3cc(C)cs3)[C@H]2O)CC1`: 6.02%.
Consider `Cc1cccc(-c2nc(C)nn2CC(=O)NC2CCCC2)c1`, for which the cytotoxicity at 10 µM is -12.5%.
The same measure for `Cn1cc(CCNC(=O)NCc2ccc3c(c2)OCCO3)cn1`: -10.7%; for `CCCn1nc2c(cc1=O)CN(Cc1nc(-c3ccoc3)no1)CC2`: 8.64%.
`O=C(CCc1nc(Cl)n[nH]1)N1CCC2(CCCNC2=O)C1` (stereo not given): the cytotoxicity at 10 µM was -6.37%.
The same measure for `COCCO[C@H]1CCN(C(=O)c2ccno2)[C@H]1Cc1cnn(C)c1`: -5.45%; for `CN(c1ncnc2c1cnn2C)C1CCCN(c2cccnn2)C1` (stereo not given): 3.93%.
Regarding `NC(=O)c1csc(N2C[C@@H](CN3CCCCC3)[C@@H](CO)C2)n1`, the cytotoxicity at 10 µM is -1.39%.
Take `CN(CCc1ccncc1)C(=O)c1sccc1OC(F)F`: the cytotoxicity at 10 µM is -9.32%.
`Cc1noc(C)c1CNC(=O)N(C)C1CCN(c2ccccc2)C1=O` (stereo not given): the cytotoxicity at 10 µM is -8.63%.
Next, `CCC(CC)NCC(c1ccccn1)N1CCOCC1` (stereo not given): -44.8%; `CC(C)CS(=O)(=O)CC(=O)NC1CCCCNC1=O` (stereo not given): -3.03%.
Regarding `COc1ccc(OCCN2CCC(c3ccnn3CCO)CC2)cc1`, the cytotoxicity at 10 µM is -6.9%.
Take `CN(C)Cc1nn(C)c2c1CCN(C(=O)c1cccnc1)C2`: the cytotoxicity at 10 µM is 6.24%.
The same measure for `CN1CCN(Cc2nnc(C3CCN(C4CCCCC4)CC3)n2C)CC1`: 3.18%; for `CCCNc1cc(C(=O)N2CCOCC2)nc(C)n1`: 10.8%.
The same measure for `COc1ccccc1CCN(C)C(=O)NC(C)c1nncn1C` (stereo not given): -1.88%; for `CN1CCOC(CN(C(=O)CCCn2cccn2)c2nccs2)C1` (stereo not given): -22.7%; for `c1ccc(-c2nc(CCNCc3cccnc3)co2)cc1`: -5.35%.
Next, `CC(C)c1[nH]c2ncccc2c1CN1CCOCC1`: 0.752%; `COCCC1(CNC(=O)NCC2CCCN(C)C2)CCC1` (stereo not given): -1.11%.
On to `COc1c[nH]c(C(=O)Nc2nc(C)cs2)cc1=O`, for which the cytotoxicity at 10 µM was -44.4%.
The same measure for `Cc1cnc(CN2CCC(N(C)Cc3noc(C4CC4)n3)C2)o1` (stereo not given): -12.6%; for `CS(=O)(=O)NCc1noc2c1CN(C(=O)C1CCC1)CC2`: -105%.
Consider `COCCc1ncc(CN2C[C@@H](C(=O)O)[C@H](C(C)C)C2)cn1`, for which the cytotoxicity at 10 µM is -5.35%.
On to `O=C(c1ccc[nH]1)N1CCOCC12CCCC2`, for which the cytotoxicity at 10 µM turned out to be 12.3%.
With `CCS(=O)(=O)N1Cc2cncn2CC(C(=O)NCC2CC2)C1` (stereo not given), the cytotoxicity at 10 µM was -97.6%.
Next, `COCC(=O)N1CCC2(C1)c1ccccc1S(=O)(=O)N2CC1CC1` (stereo not given): 4.39%.
Next, `Cc1nc(C2(NCC(=O)NC(=O)Nc3ccccc3)CCCCC2)no1`: 30.4%.
The same measure for `COc1ccccc1CCNC(=O)CN1CCCC1c1noc(C)n1` (stereo not given): -3.81%.
For `Cc1cccc(C(C(=O)N(C)Cc2ccco2)N(C)C)c1` (stereo not given), the cytotoxicity at 10 µM worked out at 3.15%.
For the compound `COc1ccc(-c2cn3c(n2)CO[C@@H](CNCc2ccccn2)C3)cc1`, the cytotoxicity at 10 µM was -11.8%.
`CN1CCN(c2ccc(NCc3ccc([S+](C)[O-])cc3)cn2)CC1` (stereo not given): the cytotoxicity at 10 µM is 9.84%.
The same measure for `CN1CCC(NC(=O)c2cc(C3CCCCC3)nc3ccccc23)CC1`: -1.25%.
The same measure for `CCCNC(=O)c1nn(CC)cc1NC(=O)c1cn(C)nc1C`: -5.63%; for `Cn1cc(N2CCC3(CCN(C(=O)c4cccn4C)C3)C2=O)cn1` (stereo not given): 2.93%; for `O=C1CC2(CCN(c3nncs3)C2)CN1c1ccc2c(c1)OCCO2` (stereo not given): 6.66%.
With `COCC(=O)N1C[C@@H](C)[C@](O)(C(C)C)C1`, the cytotoxicity at 10 µM worked out at 1.69%.
Take `Cc1cc(C(=O)N[C@@H]2CCNC[C@H]2O)ccc1Cl`: the cytotoxicity at 10 µM is -18.4%.
Consider `c1cncc(CN2CCc3ncnc(NCCc4c[nH]cn4)c3CC2)c1`, for which the cytotoxicity at 10 µM is 2.57%.
As for `Cc1nc(COCc2nc3c(o2)CN(C(=O)c2ccc[nH]2)C3)cs1`, the cytotoxicity at 10 µM came to 0.657%.
In the case of `CC1CCCN(Cc2c(C3CCOCC3)[nH]c3ncccc23)C1` (stereo not given), the cytotoxicity at 10 µM is -2.03%.
With `CC(=O)N1CCCC2(CCN(Cc3ccc(Cl)c(C(F)(F)F)c3)C2)C1` (stereo not given), the cytotoxicity at 10 µM is 11.9%.
Next, `Cn1nnc2c1C(COCC1CC1)CN(C(=O)[C@H]1CCCO1)C2` (stereo not given in full): -8.01%; `Cc1ncc(CN2CC[C@@](C)(O)[C@H](Oc3cccc(F)c3)C2)cn1`: -13.4%; `CC(NC(=O)Nc1ccncc1)c1ccc2c(c1)CC(=O)N2` (stereo not given): -5.76%.
Turning to `CC(=O)N1C[C@H](NS(=O)(=O)N2CCOCC2)[C@@H](c2ccc(C)o2)C1`, the cytotoxicity at 10 µM is -1.43%.
The same measure for `CCN(CC1CN(CC2CCC2)CCO1)c1cccnn1` (stereo not given): 2.82%; for `O=C1COC[C@H]([C@H](O)c2ccc(NC(=O)c3cccnc3)cc2)N1`: 0.317%; for `Cc1ccc(CNCc2nnc3n2CC(C(F)(F)F)CC3)o1` (stereo not given): 9.87%.
With `Cc1cc(C)cc(-n2ncc3c2CCCC3N)c1` (stereo not given), the cytotoxicity at 10 µM was found to be 7.63%.
Next, `CC1CCN(C(=O)c2ccnc(-n3cncn3)c2)c2ccccc21` (stereo not given): 13%; `CC(=O)NCCCSC1CCN(c2c(F)cccc2F)C1=O` (stereo not given): -6.35%.
Next, `C[C@@H]1CN(C(=O)c2cnc(C3CC3)nc2)CC[C@@]1(O)C1CCOCC1`: -13.9%.
Next, `CCn1cc2c(n1)C(COCC1CC1)CN(C(=O)c1ccco1)C2` (stereo not given): 17.6%; `Cc1cnn(CCCn2ncc(N3CCC(CN)C3)cc2=O)c1` (stereo not given): -48.2%.
For `CCOc1ccccc1C(=O)NS(=O)(=O)c1ccc2c(c1)OCCCO2`, the cytotoxicity at 10 µM was 5.04%.
As for `CCc1ncc2c(n1)CN(Cc1cn3ccsc3n1)CC2`, the cytotoxicity at 10 µM is -8.26%.
The same measure for `O=C([C@H]1CCCO1)N1CCc2ncnc(C3CC3)c2CC1`: 4.79%; for `O=C(O)[C@@]12CN(c3cnccn3)C[C@@H]1CN(C1CCOCC1)C2`: 1.92%.
The same measure for `COc1ccccc1OC1CN(C(=O)C(c2ccc(F)cc2)N(C)C)C1` (stereo not given): 1.42%; for `CC(C)(C)c1nnc2n1C(C(=O)N1CCN(c3ncccn3)CC1)CC2` (stereo not given): -7.46%; for `Cn1nc(-c2ccc(F)cc2)cc1C(=O)NCCn1ccnc1`: 3.68%.
With `CN(C)C(=O)COC1COC2(CCN(S(C)(=O)=O)CC2)C1` (stereo not given), the cytotoxicity at 10 µM was -1.08%.
The same measure for `CC(C)NC(=O)N1CCN(CC2CC2)c2ncccc2C1`: -108%; for `Cc1cc(C2CCCN(Cc3nnc(Cc4ccccc4)o3)C2)n[nH]1` (stereo not given): -5.78%.
As to `COc1cccc(OC2CN(C(=O)c3sccc3C)C2)c1`, the cytotoxicity at 10 µM is 2.3%.
Regarding `O=C(Cc1ccccc1)NCc1ncc(-c2ccccc2C(=O)O)cn1`, the cytotoxicity at 10 µM is -1.89%.
Turning to `CCc1ccsc1C(=O)N1CCCC(c2noc(C)n2)C1` (stereo not given), the cytotoxicity at 10 µM came out at 3.77%.
Regarding `CN1CCC(CNC(=O)c2cccc(C(F)(F)F)c2)c2ccccc21` (stereo not given), the cytotoxicity at 10 µM came out at 17.4%.
The same measure for `CC(C)c1ccc(CNC(C)c2ccc(S(C)(=O)=O)cc2)cc1` (stereo not given): 13.9%.
For `CCn1nccc1CNC(=O)Cn1cc2c(n1)c(C)nn2C(C)C`, the cytotoxicity at 10 µM was -4.7%.
As to `CC(C)(O)CN1CCN(C(=O)COCC2CC2)CC1`, the cytotoxicity at 10 µM is -9.17%.
The same measure for `CSc1ccc(CNC(c2ccc(F)cc2)c2nccn2C)cc1` (stereo not given): -10.8%.
Next, `CN(Cc1noc2c1CCCC2)C(=O)Nc1cncc(F)c1`: 2.26%; `COc1ccc(C2=CN=C(C(F)(F)F)CC2N)cc1` (stereo not given): 16.6%.
`O=C1NC(c2ccccc2)=N[C@@]12CC[C@@H]1CN(Cc3ccncc3)C[C@@H]12`: the cytotoxicity at 10 µM amounted to 11.9%.
The same measure for `O=C(c1ccco1)N1CCC2(CC1)C(=O)Nc1ccccc12`: -144%; for `CN(Cc1nnc(C2CC2)n1C)S(=O)(=O)c1ccc(F)c(C#N)c1`: 18.4%.
With `CC(C)CNC(=O)c1cccc(Oc2ccc3nncn3n2)c1`, the cytotoxicity at 10 µM is -1.95%.
For `CC(C)COc1cncc(N2CCCC(CC(N)=O)C2)n1` (stereo not given), the cytotoxicity at 10 µM was -1.67%.
Next, `CN(C)CCO[C@H]1CN(Cc2cccc(C#N)c2)[C@@H]2COC[C@H]12`: -12.7%; `CN(C(=O)Cc1coc(-c2cccs2)n1)C1(C#N)CCC1`: 6.52%; `Cc1cccc(CN2C(=O)CO[C@@H]3CN(Cc4nccn4C)C[C@H]32)c1`: -16.7%.
In the case of `CNS(=O)(=O)c1cc(C(=O)N(C)Cc2sccc2C)c(C)o1`, the cytotoxicity at 10 µM is -8.43%.
Take `CN(CC(C)(CO)CO)C(=O)Nc1cc(F)cc(F)c1`: the cytotoxicity at 10 µM is 0.669%.
Next, `Cc1ccc(S(=O)(=O)NCc2cnn(C)c2)c(F)c1`: -13%.
The same measure for `Cc1nccc([C@@H]2C[C@@H]3CCN(Cc4c(C)noc4C)C[C@H]3O2)n1`: -76.9%.
